Data published in ChEMBL document CHEMBL1139890, “Cucurbitane glycosides from the fruits of Siraitia gros venorii and their inhibitory effects on Epstein-Barr virus activation” (2007).

Legend:
[1] = test system: Human gammaherpesvirus 4; assay: Inhibitory effect on TPA-induced Epstein-Barr virus early antigen activation in Raji cells at 10 mol ratio/32 pmol TPA relative to TPA; assay type: functional; set-up: scale not given: the % may be the effect or the level left
Procedure, shortened: (§1)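 Raji cells induced with TPA at 32 pmol (20 ng), taken as 100%. Compounds given as molar ratio to TPA. EBV-EA induction is scored against this TPA-only positive control. Raji cell viability is reported as a percentage. IC50 is the molar ratio to TPA giving 50% inhibition of the positive control.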

[2] = Inhibitory ratio on NOR1-induced NO activation in human Chang liver cells assessed as nitric oxide scavenging activity relative to NOR1; assay type: functional
Procedure, shortened: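 Chang liver cells (normal human hepatic cells) were used with NOR 1, an NO donor, as the NO source. Compounds were tested at 350 nmol. Scavenging of NO generated by NOR 1 is given as an inhibitory ratio. The ratio for NOR 1 alone (positive control, 350 nm) is set at 1.0.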

[3] = test system: Human gammaherpesvirus 4; assay: Inhibitory effect on TPA-induced Epstein-Barr virus early antigen activation in Raji cells at 500 mol ratio/32 pmol TPA relative to TPA; assay type: functional; set-up: scale not given: the % may be the effect or the level left; procedure, shortened: as §1
[4] = test system: Human gammaherpesvirus 4; assay: Inhibitory effect on TPA-induced Epstein-Barr virus early antigen activation in Raji cells at 1000 mol ratio/32 pmol TPA relative to TPA; assay type: functional; set-up: scale not given: the % may be the effect or the level left; procedure, shortened: as §1
[5] = test system: Raji; assay: Cell viability of Raji cells at 1000 mol ratio/32 pmol TPA; assay type: functional, Homo sapiens; procedure, shortened: as §1
[6] = test system: Human gammaherpesvirus 4; assay: Inhibitory effect on TPA-induced Epstein-Barr virus early antigen activation in Raji cells at 100 mol ratio/32 pmol TPA relative to TPA; assay type: functional; set-up: scale not given: the % may be the effect or the level left; procedure, shortened: as §1

| Structure (SMILES) | Activity [1] [%] | Ratio [2] | Activity [3] [%] | Activity [4] [%] | Activity [5] [%] | Activity [6] [%] |
| --- | --- | --- | --- | --- | --- | --- |
| C[C@H](CC[C@@H](O[C@@H]1O[C@H](CO[C@@H]2O[C@H](CO)[C@@H](O)[C@H](O)[C@H]2O)[C@@H](O)[C@H](O)[C@H]1O)C(C)(C)O)[C@H]1CC[C@@]2(C)[C@@H]3CC=C4[C@@H](CC[C@H](O[C@@H]5O[C@H](CO)[C@@H](O)[C@H](O)[C@H]5O)C4(C)C)[C@]3(C)CC[C@]12C | 100 | 1.5 | 25.7 | 10.6 | 70 | 81.9 |
| C[C@H](CC[C@@H](O[C@@H]1O[C@H](CO)[C@@H](O)[C@H](O)[C@H]1O)C(C)(C)O)[C@H]1CC[C@@]2(C)[C@@H]3C(=O)C=C4[C@@H](CC[C@H](O[C@@H]5O[C@H](CO)[C@@H](O)[C@H](O)[C@H]5O)C4(C)C)[C@]3(C)[C@H](O)C[C@]12C | 100 | 1.5 | 24.4 | 7.7 | 70 | 80.8 |
| CC1(C)N([O])C(c2ccc(C(=O)O)cc2)=[N+]([O-])C1(C)C |  | 8 |  |  |  |  |
| C[C@H](CC[C@@H](O[C@@H]1O[C@H](CO[C@@H]2O[C@H](CO)[C@@H](O)[C@H](O)[C@H]2O)[C@@H](O)[C@H](O)[C@H]1O)C(C)(C)O)[C@H]1CC[C@@]2(C)[C@@H]3CC=C4[C@@H](CC[C@H](O)C4(C)C)[C@]3(C)C(=O)C[C@]12C | 100 | 1.4 | 25 | 8.5 | 70 | 80.6 |
| C[C@H](CC[C@@H](O[C@@H]1O[C@H](CO[C@@H]2O[C@H](CO)[C@@H](O)[C@H](O)[C@H]2O)[C@@H](O)[C@H](O)[C@H]1O)C(C)(C)O)[C@H]1CC[C@@]2(C)[C@@H]3CC=C4[C@@H](CC[C@H](O[C@@H]5O[C@H](CO[C@@H]6O[C@H](CO)[C@@H](O)[C@H](O)[C@H]6O)[C@@H](O)[C@H](O)[C@H]5O)C4(C)C)[C@]3(C)C(=O)C[C@]12C [11-OXOMOGROSIDE IV A] | 100 | 1.4 | 27.3 | 10.3 | 70 | 82.5 |
| CC1=C(/C=C/C(C)=C/C=C/C(C)=C/C=C/C=C(C)/C=C/C=C(C)/C=C/C2=C(C)CCCC2(C)C)C(C)(C)CCC1 [BETA CAROTENE] | 100 |  |  | 8.6 | 70 |  |
| CC1(C)[C@@H](O[C@H]2O[C@H](C(=O)O)[C@@H](O)[C@H](O)[C@H]2O[C@@H]2O[C@H](C(=O)O)[C@@H](O)[C@H](O)[C@H]2O)CC[C@]2(C)[C@H]3C(=O)C=C4[C@@H]5C[C@@](C)(C(=O)O)CC[C@]5(C)CC[C@@]4(C)[C@]3(C)CC[C@@H]12 [GLYCYRRHIZIN] |  | 2.2 |  |  |  |  |
| C[C@H](CC[C@@H](O)C(C)(C)O[C@@H]1O[C@H](CO)[C@@H](O)[C@H](O)[C@H]1O)[C@H]1CC[C@@]2(C)[C@@H]3CC=C4[C@@H](CC[C@H](O[C@@H]5O[C@H](CO)[C@@H](O)[C@H](O)[C@H]5O)C4(C)C)[C@]3(C)[C@H](O)C[C@]12C [MOGROSIDE II B] | 100 | 1.5 | 26 | 7.2 | 70 | 76 |
| C[C@H](CC[C@@H](O[C@@H]1O[C@H](CO)[C@@H](O)[C@H](O)[C@H]1O)C(C)(C)O)[C@H]1CC[C@@]2(C)[C@@H]3CC=C4[C@@H](CC[C@H](O[C@@H]5O[C@H](CO[C@@H]6O[C@H](CO)[C@@H](O)[C@H](O)[C@H]6O)[C@@H](O)[C@H](O)[C@H]5O)C4(C)C)[C@]3(C)[C@H](O)C[C@]12C [MOGROSIDE III A2] | 100 | 1.5 | 24 | 5.1 | 70 | 75.3 |
